pIC50: −log10 of the molar value. Values joined by “and” are separate entries in the source; they are usually repeats but may differ in a detail not shown here. Equal entries are not always repeated.
Experiments:
[1] = target: Smoothened (Mus musculus) (UniProt P56726); assay: Antagonist activity at smoothened expressed in mouse Shh Light2 cells assessed as inhibition of purmorphamine- induced Gli-dependent luciferase gene expression
Smoothened homolog = Smoothened homolog (Homo sapiens, UniProt Q99835); assay: Displacement of BODIPY-cyclopamine from human Smo expressed in HEK293 cells in presence of 2% fetal calf serum
Procedure, shortened: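 Competition binding: displacement of fluorescently labeled bodipy-cyclopamine from recombinant human Smo expressed in HEK-293 cells. Run in 2% fetal calf serum and, separately, in 20% normal human serum. IC50 values are means of at least five experiments.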

Chain of Smoothened (Mus musculus) (P56726 whole entry, looked up): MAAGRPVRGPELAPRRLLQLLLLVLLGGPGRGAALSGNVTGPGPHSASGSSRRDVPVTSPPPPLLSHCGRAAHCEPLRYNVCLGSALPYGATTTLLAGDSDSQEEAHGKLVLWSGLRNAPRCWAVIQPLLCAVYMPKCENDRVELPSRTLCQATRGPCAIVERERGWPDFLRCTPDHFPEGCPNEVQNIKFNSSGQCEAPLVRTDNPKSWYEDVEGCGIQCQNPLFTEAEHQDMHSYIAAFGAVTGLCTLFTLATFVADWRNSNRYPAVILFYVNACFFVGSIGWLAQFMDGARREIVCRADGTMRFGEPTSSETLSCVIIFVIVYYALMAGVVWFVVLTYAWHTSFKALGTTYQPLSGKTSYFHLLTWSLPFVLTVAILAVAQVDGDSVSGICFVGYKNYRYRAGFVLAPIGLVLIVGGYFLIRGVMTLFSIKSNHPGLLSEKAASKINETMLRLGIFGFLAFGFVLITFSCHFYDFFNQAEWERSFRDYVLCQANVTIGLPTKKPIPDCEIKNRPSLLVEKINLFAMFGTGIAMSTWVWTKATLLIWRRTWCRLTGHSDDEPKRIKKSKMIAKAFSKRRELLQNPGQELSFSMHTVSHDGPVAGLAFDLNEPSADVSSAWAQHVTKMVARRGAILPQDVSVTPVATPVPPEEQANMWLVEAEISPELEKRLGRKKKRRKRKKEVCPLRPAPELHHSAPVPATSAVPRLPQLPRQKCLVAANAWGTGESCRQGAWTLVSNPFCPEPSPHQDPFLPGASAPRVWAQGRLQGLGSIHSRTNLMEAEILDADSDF
Chain of Smoothened homolog (Q99835 whole entry): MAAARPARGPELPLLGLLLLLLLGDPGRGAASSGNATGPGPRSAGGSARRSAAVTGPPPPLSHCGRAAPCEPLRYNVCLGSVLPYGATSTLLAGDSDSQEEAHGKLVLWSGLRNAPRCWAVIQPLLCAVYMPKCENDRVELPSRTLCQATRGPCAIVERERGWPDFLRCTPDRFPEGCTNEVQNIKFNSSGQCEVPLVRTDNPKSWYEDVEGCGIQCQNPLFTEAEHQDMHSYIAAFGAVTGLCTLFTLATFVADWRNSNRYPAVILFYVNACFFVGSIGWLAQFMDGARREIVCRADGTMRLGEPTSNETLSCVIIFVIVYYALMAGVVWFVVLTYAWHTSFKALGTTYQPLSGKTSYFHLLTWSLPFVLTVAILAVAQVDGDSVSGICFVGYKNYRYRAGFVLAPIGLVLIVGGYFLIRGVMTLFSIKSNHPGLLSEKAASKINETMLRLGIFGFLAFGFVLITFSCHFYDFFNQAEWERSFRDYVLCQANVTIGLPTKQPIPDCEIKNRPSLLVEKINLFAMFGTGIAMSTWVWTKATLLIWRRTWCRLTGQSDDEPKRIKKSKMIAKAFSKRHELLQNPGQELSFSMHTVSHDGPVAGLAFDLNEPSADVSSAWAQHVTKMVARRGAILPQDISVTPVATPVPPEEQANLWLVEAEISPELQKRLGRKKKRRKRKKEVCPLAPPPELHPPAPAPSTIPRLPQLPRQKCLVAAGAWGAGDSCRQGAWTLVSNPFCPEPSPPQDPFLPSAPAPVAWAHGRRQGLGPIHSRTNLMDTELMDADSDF

| pIC50 [1] | pIC50 (Smoothened homolog) | Compound |
| --- | --- | --- |
| 7.55 |  | O=C(Nc1cccnc1-c1ccccc1)N1CCn2c(c(O)n([C@H]3C[C@@H]3c3ccccc3)c2=O)C1 |
| 7.05 |  | O=C(Nc1cccnc1-c1ccsc1)N1CCn2c(c(O)n([C@H]3C[C@@H]3c3ccccc3)c2=O)C1 |
| 6.57 and 6.37 |  | O=C(Nc1cccc(Cl)c1Cl)N1CCn2c(c(O)n([C@H]3C[C@@H]3c3ccccc3)c2=O)C1 |
| 7.00 and 7.38 and 6.85 | 7.32 and 7.68 | O=C(Nc1ccccc1-c1ccccc1)N1CCn2c(c(O)n([C@H]3C[C@@H]3c3ccccc3)c2=O)C1 |
| 7.39 |  | CS(=O)(=O)c1cc(Cl)c(NC(=O)N2CCn3c(c(O)n([C@H]4C[C@@H]4c4ccccc4)c3=O)C2)c(Cl)c1 |
| 8.10 |  | O=C(Nc1ccnn1-c1cccc(Cl)c1)N1CCn2c(c(O)n([C@H]3C[C@@H]3c3ccccc3)c2=O)C1 |
| 8.22 |  | O=C(Nc1ccnn1-c1cccc(F)c1)N1CCn2c(c(O)n([C@H]3C[C@@H]3c3ccccc3)c2=O)C1 |
| 5.85 |  | C[C@]12CN(C(=O)Nc3ccccc3-c3ccccc3)CCN1C(=O)N([C@H]1C[C@@H]1c1ccccc1)C2=O |
| 7.64 |  | C[C@@]12CN(C(=O)Nc3ccccc3-c3ccccc3)CCN1C(=O)N([C@H]1C[C@@H]1c1ccccc1)C2=O |
| 7.77 |  | C[C@@]12CN(C(=O)Nc3ccnn3-c3ccccc3)CCN1C(=O)N([C@H]1C[C@@H]1c1ccccc1)C2=O |
| 6.06 and 5.85 |  | O=C(Nc1cccc(Cl)c1Cl)N1CCn2c(c(O)n([C@@H]3C[C@H]3c3ccccc3)c2=O)C1 |

— BindingDB's records for doi:10.1016/j.bmcl.2011.06.023 (Merck Research Laboratories, 2011)
